Compounds with a hit are over-represented: about 1.2% of the library has one in this group of screens.
MsrA act – activates bovine MsrA enzyme. 0.3% of 360,000 active. activation, % at 10.6 µM. AID 602163. purified bovine MsrA, absorbance read-out; in the data active = activation above about 7.5%;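 note: 0% = vehicle and 100% = reference activator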
MsrA inh – bovine MsrA inhibition. purified bovine MsrA, absorbance read-out. inhibition, % at 15.5 µM. 0.75% of 360,000 active. AID 651718; in the data active = inhibition above about 4.5%;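 note: 0% = vehicle wells with enzyme and 100% = reference inhibitor wells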
proCasp7 act – counter-screen: procaspase-7 (human) activation; recombinant procaspase-7, Ac-DEVD-pNA absorbance 405 nm; D23A/D198A/D206A triple mutant, cannot self-cleave; scale: DMSO 0, 5 µM enzyme 100; activation, % at 8.5 µM; 0.093% of 330,000 active; P55210;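 active = percent activation above the screen-wide mean plus 3 SD, cut at about 25% in these data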
Target sequence (P55210 whole entry D23A/D198A/D206A): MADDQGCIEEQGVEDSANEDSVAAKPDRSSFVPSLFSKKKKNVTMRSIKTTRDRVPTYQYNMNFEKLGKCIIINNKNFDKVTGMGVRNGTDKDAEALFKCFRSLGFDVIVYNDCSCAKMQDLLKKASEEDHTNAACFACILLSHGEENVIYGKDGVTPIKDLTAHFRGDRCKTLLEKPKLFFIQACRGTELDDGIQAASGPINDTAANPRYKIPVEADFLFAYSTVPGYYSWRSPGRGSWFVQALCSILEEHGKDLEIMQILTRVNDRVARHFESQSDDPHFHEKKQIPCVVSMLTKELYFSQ
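Assay system: Uncleavable procaspase-7 mutant enzyme | Input: 2 µM procaspase-7 mutant as dispensed | Timing: 1 h compound preincubation, 2 h substrate cleavage, 25 °C | Repeats: One well per compound | Control set: DMSO wells as 0%, DMSO with 5 µM added PC-7 as 100% | Technique: Epi-absorbance of released pNA at 405 nm, two timepoints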
procasp3 activ – activators of human procaspase-3; recombinant procaspase-3 D3A, Ac-DEVD-pNA absorbance 405 nm; 0.11% of 330,000 active; P42574; activation, % at 8.5 µM;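 active = activation above the mean of all tested compounds plus 3 SD, cut at about 21% in these data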;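 note: 0% = DMSO alone and 100% = DMSO wells spiked with extra 5 µM PC-3 D3A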
Target sequence (P42574 whole entry D9A/D28A/D175A): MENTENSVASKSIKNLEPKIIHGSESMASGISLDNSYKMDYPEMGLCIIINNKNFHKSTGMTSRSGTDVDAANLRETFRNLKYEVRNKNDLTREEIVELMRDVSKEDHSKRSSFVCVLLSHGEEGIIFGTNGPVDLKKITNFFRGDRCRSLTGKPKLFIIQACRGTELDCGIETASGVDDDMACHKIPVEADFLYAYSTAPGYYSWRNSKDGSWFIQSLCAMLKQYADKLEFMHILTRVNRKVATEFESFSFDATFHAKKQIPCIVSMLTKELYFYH
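Test system: Procaspase-3 D3A mutant, all three cleavage aspartates alanine | Dosing: Single dose, 8.5 µM nominal compound, 0.8% DMSO | Schedule: 1 h preincubation, 2 h reaction | Technique: 405 nm absorbance of p-nitroaniline, reads at 0 and 120 min | Repeats: One well per compound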
PC3 dual counter – activates human procaspase-3, dual activator counter-screen; shares compounds with proCasp7 act; recombinant PC-3 D3A, Ac-DEVD-pNA absorbance 405 nm; aspartates 9, 28, 175 changed to alanine; 100% = enzyme control; activation, % at 8.5 µM; 290 tested, under 10 active;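 active = mean percent activation across triplicates above a set limit taken from the earlier primary procaspase-3 screen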;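 note: 0% = DMSO wells and 100% = DMSO wells with 5 µM added PC-3 D3A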
PC7 dual conf – confirmation of dual procaspase activators: human procaspase-7 activation. shares compounds with proCasp7 act. recombinant procaspase-7, Ac-DEVD-pNA absorbance 405 nm; D23A/D198A/D206A mutant that cannot self-cleave. 290 tested, under 10 active. activation, % at 8.5 µM. AID 493115;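 active = mean activation above a set limit carried over from the earlier primary screen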;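 note: 0% = DMSO only and 100% = DMSO with added 5 µM PC-7 enzyme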
An asterisk follows results filed as active; nt = no result shown.

SMILES	MsrA act	MsrA inh	proCasp7 act	procasp3 activ	PC3 dual counter	PC7 dual conf
COc1cccc(NC(=O)N(C)C[C@H]2OCc3ccccc3-c3c(n(C)c4ccccc34)C(=O)N([C@H](C)CO)C[C@H]2C)c1	nt	-1	nt	nt	nt	nt
CC1(C)CC(=O)C2=C(C1)c1c(ccc3ccccc13)NC2c1ccc(OCC(=O)O)cc1 (stereo not given)	-2	2	4	0	nt	nt
O=C(NC1CCCC1)[C@@H]1CCCN1C(=O)[C@@H](NC(=O)N1CCOCC1)C1CCCCC1	nt	1	nt	nt	nt	nt
N#Cc1c2c(c(Nc3ccccc3)n3c1nc1ccccc13)CCC2	-1	0	61*	11	4	1
COc1ccccc1OCCn1cc(/C=C(\C#N)C(=O)NCc2ccco2)c2ccccc21	-8	2	50*	1	3	1
Cc1ccc2nc3c(cc2c1)c(NC(=O)c1ccco1)nn3CC(C)C	-2	0	64*	52*	-29	-34
O=C(Cn1c2ccccc2c(=O)c2ccccc21)Nc1cccc(F)c1	-5	1	93*	50*	-28	-38
Cc1ccc(C(=O)c2nc3c(n2O)CCCC3)cc1	-5	2	5	1	nt	nt
O=C(NNC(=O)c1cc2cc3ccccc3nc2s1)c1cccc(C(F)(F)F)c1	-4	1	26*	0	-23	-19
O=C(/C=C/c1ccco1)Nc1ccccn1	-7	4	10	-5	nt	nt
CC(=O)N1C[C@@H](CO)[C@@H](N(C)C(=O)Nc2cccc3ccccc23)C[C@H]1c1ccccc1	nt	-1	nt	nt	nt	nt
CCn1c(=NC(=O)C2COc3ccccc3O2)sc2c(OC)ccc(OC)c21 (stereo not given)	-1	2	36*	6	2	2
COc1ccc(-n2c(N)c(C(=O)NCc3ccco3)c3nc4ccccc4nc32)cc1OC	-3	0	32*	12	-29	-35
CC(=O)Nc1ccc(SC[C@H](Cc2ccccc2)N2CC[C@@H](C(C)(C)C)CCC2=O)cc1	-4	1	-16	-5	nt	nt
COc1ccc(OC)c(/C=C/C(=O)N2CCN(S(=O)(=O)c3ccc(C)cc3C)CC2)c1	-1	0	32*	9	1	-3
COc1cc(-n2c(N)c(C(=O)NCc3ccco3)c3nc4ccccc4nc32)cc(OC)c1OC	-1	1	43*	2	-28	-36
NC(=O)c1c(NC(=O)c2cccc(N3C(=O)CCC3=O)c2)sc2c1CCCCC2	-3	0	-3	1	nt	nt
CN(C)c1ccc2nc3ccc(=O)cc-3sc2c1	-7	1	nt	nt	nt	nt
C#CCN(Cc1cccc(F)c1)C(=O)c1nnc2c3cc(F)ccc3n(S(=O)(=O)c3ccc(OC)cc3)c2n1	nt	-1	nt	nt	nt	nt
C[C@@H]1ON(C)[C@H]2C[C@H]3c4cc(Br)ccc4CCN3C[C@@H]12	nt	2	nt	nt	nt	nt
COC(=O)c1cc2c(c3c4cc(F)ccc4n(S(=O)(=O)c4ccc(C)cc4)c13)C(=O)N(Cc1ccccc1)C2	nt	1	nt	nt	nt	nt
COc1ccc(C2C3=C(CC(C)(C)CC3=O)Nc3c2c(=O)n(C)c(=O)n3C)cc1OC (stereo not given)	-2	3	27*	6	-28	-24
C[C@H]1[C@@H](c2ccccc2)Oc2c(Cl)cccc2S(=O)(=O)N1C	nt	0	nt	nt	nt	nt
CC(=O)NC1CCCCN(C)C1=O (stereo not given)	nt	0	nt	nt	nt	nt
COc1ccc(Nc2ncc(C(=O)N3CCN(c4ccc(F)cc4)CC3)c3ccccc23)cc1	-2	1	27*	13	8	0
SMILES	MsrA act	MsrA inh	proCasp7 act	procasp3 activ	PC3 dual counter	PC7 dual conf
Nc1ccc(-n2c(N)c(C(=O)NCc3ccc4c(c3)OCO4)c3nc4ccccc4nc32)cc1	-13	3	44*	-5	-29	-31
O=C(/C=C/c1ccc(O)c(O)c1)O[C@@H]1C[C@](O)(C(=O)O)C[C@@H](O)[C@H]1O	-4	3	-6	-2	nt	nt
CN1CCCCC(NC(=O)c2cccc(F)c2)C1=O (stereo not given)	nt	0	nt	nt	nt	nt
COc1ccc(-c2cc(C(=O)OC3CCOC3=O)c3ccccc3n2)cc1 (stereo not given)	-5	3	28*	26*	18	12
COc1cc2[nH]c(C(=O)Nc3ccc4c(c3)OCCO4)cc2c(OC)c1OC	-4	1	-1	7	nt	nt
COC(=O)Cn1cnc2c(NC(=O)c3ccccc3)ncnc21	nt	0	nt	nt	nt	nt
C=CC[C@@H](CC(=O)N(CCO)Cc1ccccc1)C(=O)N[C@H](C)COC(=O)[C@@H](CC=C)Cc1ccc(F)cc1	1	-1	27*	0	2	1
COc1ccccc1C(=O)N/C(=C\c1cn(C)c2ccccc12)C(=O)N1CCOCC1	-4	3	-5	-2	nt	nt
O=c1c2ccccc2nnn1Cc1ccco1	nt	1	nt	nt	nt	nt
O=S1(=O)N[C@@H](Cc2ccccc2)COc2cc(NC3CC3)ccc21	nt	0	nt	nt	nt	nt
COc1cccc(/C=C2\SC(=O)N(CCC(=O)NC3CCS(=O)(=O)C3)C2=O)c1 (stereo not given)	-5	4	-13	0	nt	nt
COc1ccc(/C=N/NC(=O)c2sc3nc(C)cc(C)c3c2N)cc1	-2	-1	49*	19	-28	-35
COC(=O)C1=C(C)N(Cc2ccccc2C(F)(F)F)C(=NCc2ccccc2C(F)(F)F)NC1c1ccc(C(F)(F)F)cc1 (stereo not given)	nt	-2	nt	nt	nt	nt
CCOC(=O)C1=C(C(=O)OCC)C2N(Cc3ccc(Br)cc3)c3ccccc3[C@@]23C[C@@H](C(=O)OC)N(S(=O)(=O)c2cccs2)C3=N1 (stereo not given in full)	nt	2	nt	nt	nt	nt
CCOC(=O)c1c(NC(=O)COC(=O)c2ccccc2NC)sc(C(=O)N(C)C)c1C	2	0	29*	7	-28	-32
CCc1nc(SCC(=O)N2CCCC2)c2c(=O)n(C)c(=O)n(C)c2n1	-2	2	-6	1	nt	nt
CCN(CC)c1ccc(C(=O)OCc2cc(=O)oc3cc(O)ccc23)cc1	-13	1	40*	32*	0	0
O=C(Nc1nc2ccc(S(=O)(=O)N3CCCC3)cc2s1)c1cccs1	-4	3	4	8	nt	nt
CSc1nnc(-c2cc3c(s2)-c2ccccc2CC3)o1	-2	1	33*	-28	-28	-28
COc1ccc(-c2cc(C(F)(F)F)n3nc(C(=O)NCc4ccco4)cc3n2)cc1	-8	2	42*	60*	-30	-37
CC1(C)CC(N2CCN(Cc3ccccc3)CC2)=CC(=[N+]2CCCCC2)C1	-12	4	-7	1	nt	nt
Cc1c(C(=O)N/N=C/c2ccc(N(C)C)cc2)[nH]c2ccc(Cl)cc12	-5	4	35*	8	-31	-28
COc1c2ccccc2c(OC)c2ccccc12	-7	-1	63*	81*	-30	-34
